Assay results pooled from the literature.
Target: Serine/threonine-protein kinase N2 (PKN2, Homo sapiens, UniProt Q16513)

Structure (SMILES) | observed | method | tested at | remaining binding
COc1ncc2cc3ccccc3nc2c1C#N | cell-free assay | competition with immobilised ligand | 5 µM | 80%
O=C(c1ccc(Nc2ncc(Cl)c(-c3ccc(Cl)s3)n2)cc1)N1CCC(N2CCCC2)CC1 | binding | competition with immobilised ligand | 1 µM | 56%
Cn1nc(C(=O)NCc2ccc(C(=O)O)cc2)cc1-c1ccc2[nH]ccc2c1 | cell-free assay | competition with immobilised ligand | 0.1 µM | 100%
c1cncc(-c2cccc(Nc3nccc(NC4CCCCC4)n3)c2)c1 | binding | competition with immobilised ligand | 10 µM | 43%
O=C(NCC1CCOCC1)c1n[nH]cc1NC(=O)c1c(F)cccc1F | binding | competition with immobilised ligand | 1 µM | 89%
O=C(NCc1ncc(C(F)(F)F)cc1Cl)c1ccc2c(c1)C1(CCS(=O)(=O)CC1)[C@@H](C1CC1)N2S(=O)(=O)c1ccc(F)cc1 | cell-free assay | competition with immobilised ligand | 1 µM | 68%
COc1cnc(Nc2cccc(S(N)(=O)=O)c2)nc1N1CCN(c2ccccc2)C(=O)C1 | binding | competition with immobilised ligand | 1 µM | 100%
C[C@H]1CCN(c2nccc(-c3cnn4ncccc34)n2)C1 | binding |  | 1 µM | 95%
CC(=O)Nc1c(C(C)=O)c(=O)n(C)c2nc(-c3ccc(Cl)cc3Cl)c(-c3ccc(Cl)cc3)cc12 | cell-free assay | competition with immobilised ligand | 1 µM | 100%
Cc1cnc(Nc2ccc(C(=O)N3CCC(N4CCCC4)CC3)cc2)nc1-c1cc2ccccc2s1 | binding | competition with immobilised ligand | 1 µM | 21%
COc1ccnn2ncc(-c3ccnc(N(C)C)n3)c12 | binding |  | 1 µM | 87%
Nc1ncc2c(n1)-c1c([nH]c3ccc(C#CC4CC4)cc13)CCCC2 | binding | competition with immobilised ligand | 1 µM | 72%
C[C@H](c1ccc(F)cc1)N(Cc1cccc(C(=O)O)c1)C(=O)c1cnc2ccccc2c1 | cell-free assay | competition with immobilised ligand | 1 µM | 86%
CN(C)c1ncc(F)c(-c2cnn3ncccc23)n1 | binding |  | 1 µM | 100%
O=C(c1ccc(Nc2ncc(Cl)c(-c3cc4ccccc4s3)n2)cc1)N1CCC(N2CCCC2)CC1 | binding | competition with immobilised ligand | 1 µM | 11%
C[C@@H]1CN(c2cc(-c3nn(C)c4ccc(OC5(C)CC5)cc34)ncn2)C[C@H](C)O1 | cell-free assay | competition with immobilised ligand | 1 µM | 100%
F[C@@H]1CCN(c2nccc(-c3cnn4ncccc34)n2)C1 | binding |  | 1 µM | 100%
Cc1c(NC(=O)c2cc(C(N)=O)nc3cc(F)ccc23)c(C(F)(F)F)nn1Cc1ccc(C#N)cc1 | cell-free assay | competition with immobilised ligand | 1 µM | 81%
Cc1cnn2ncc(-c3ccnc(N(C)C)n3)c2c1 | binding |  | 1 µM | 94%
C[C@@H]1CN(c2cc(-c3n[nH]c4ccc(OC5(C)CC5)cc34)ncn2)C[C@H](C)O1 | cell-free assay | competition with immobilised ligand | 0.1 µM | 89%
N[C@@H]1CCN(c2nccc(-c3cnn4ncccc34)n2)C1 | binding |  | 1 µM | 100%
C[C@@H](c1ccc(-n2cnc3c(N)ncnc32)cc1)N1CCc2nn(C)c(Cc3ccccc3)c2C1=O | binding | competition with immobilised ligand | 0.1 µM | 84%
